According to ChEMBL document CHEMBL4145691, “Metalloporphyrin-Catalyzed Oxidation of Sunitinib and Pazopanib, Two Anticancer Tyrosine Kinase Inhibitors: Evidence for New Potentially Toxic Metabolites” (J Med Chem, 2018):

Assays:
[1] = Drug level using pazopanib assessed as compound formation in presence of MMPP and Mn(III)TDCPP/Cl by NMR and mass spectrometry; format: physicochemical
How it was run: (§1)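 Biomimetic oxidation catalysed by Mn(III)-porphyrin with water-soluble oxygen donor (KHSO5 or MMPP), run in biphasic water/organic medium with a quaternary ammonium salt as phase-transfer catalyst. Products identified by NMR and mass spectrometry.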

[2] = Retention time of the compound in presence of MMPP and Mn(III)TDCPP/Cl by UHPLC-MS analysis; format: physicochemical
How it was run: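 Pazopanib oxidation mixture run by UHPLC-MS at 0.4 mL/min and 30 °C. Eluents: 5 mM ammonium formate pH 3.2, and 0.1% formic acid in acetonitrile. ESI+, full scan m/z 200–520 plus MRM.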

[3] = Retention time of the compound in presence of KHSO5 and Mn(III)TDCPP/Cl by UHPLC-MS analysis; format: physicochemical
How it was run: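 Sunitinib oxidation mixture run by UHPLC-MS at 0.4 mL/min and 30 °C. Eluents: 5 mM ammonium formate pH 3.2, and 0.1% formic acid in acetonitrile. Gradient 5→35% B by 3.5 min, held to 5.5 min, then 95% by 6.5 min. ESI+, full scan m/z 200–500 plus MRM.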

[4] = Retention time of the compound in human liver microsomes by UHPLC-MS analysis; format: ADME, microsome
How it was run: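 Human liver microsomes (final 0.5 mg/mL protein) with NADPH regenerating system in 0.1 M phosphate pH 7.4, pre-incubated 5 min at 37 °C. Stopped with acetonitrile, centrifuged, filtered, supernatant analysed by UHPLC-MS (ESI+, full scan/MRM). No-NADPH negative control.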

[5] = Drug level using sunitinib assessed as compound formation in presence of KHSO5 and Mn(III)TDCPP/Cl by NMR and mass spectrometry; format: physicochemical; how it was run: as §1

| Compound | Product formation [1] | Retention_time [2] | Retention_time [4] | Product formation [5] | also measured |
| --- | --- | --- | --- | --- | --- |
| Cc1ccc(Nc2ncc(Cl)c(N(C)c3ccc4c(C=O)n(C)nc4c3)n2)cc1S(N)(=O)=O | Active | 3.63 min | – | – | – |
| CCN(CC)CCNC(=O)c1c(/C=N/OC)[nH]c(/C=C2\C(=O)Nc3ccc(F)cc32)c1C | – | – | 4.74 min | – | Retention_time [3]: 4.77 min |
| Cc1ccc(Nc2nccc(N(C)c3ccc4c(CO)n(C)nc4c3)n2)cc1S(N)(=O)=O | Active | 2.56 min | – | – | – |
| CO/N=C/c1c2ccc(N(C)c3ccnc(Nc4ccc(C)c(S(N)(=O)=O)c4)n3)cc2nn1C | Active | – | – | – | Retention time [2]: 2.96 to 3.11 min |
| CCN(CC)CCNC(=O)c1c(COC)[nH]c(/C=C2\C(=O)Nc3ccc(F)cc32)c1C | – | – | – | Active | Retention time [3]: 4.56 min |
| Cc1ccc(Nc2ncc(Cl)c(N(C)c3ccc4c(CO)n(C)nc4c3)n2)cc1S(N)(=O)=O | Active | 3.32 min | – | – | – |
| CCN(CC)CCNC(=O)c1c(CO)[nH]c(/C=C2\C(=O)Nc3ccc(F)cc32)c1C | – | – | 4.36 min | Active | Retention_time [3]: 4.36 min |
| CC(=O)OCc1c2ccc(N(C)c3ccnc(Nc4ccc(C)c(S(N)(=O)=O)c4)n3)cc2nn1C | Active | – | – | – | – |
| CC[N+]([O-])(CC)CCNC(=O)c1c(C)[nH]c(/C=C2\C(=O)Nc3ccc(F)cc32)c1C | – | – | – | Active | – |
| Cc1ccc(Nc2ncc(Cl)c(N(C)c3ccc4c(C)n(C)nc4c3)n2)cc1S(N)(=O)=O | Active | 3.55 min | 3.54 min | – | – |
| Cc1ccc(Nc2nccc(N(C)c3ccc4c(C=O)n(C)nc4c3)n2)cc1S(N)(=O)=O | Active | 2.82 min | 2.84 min | – | – |
| CCN(CC)CCNC(=O)c1c(C=O)[nH]c(/C=C2\C(=O)Nc3ccc(F)cc32)c1C | – | – | 4.36 min | Active | Retention_time [3]: 4.36 min |
